Assay results pooled from the literature.
Lines come from different studies, so protocols differ. In brackets after ≈: the same amount, converted by molar mass.

With `CC1(C)CC[C@]2(CO)CC[C@]3(C)C(=CC[C@@H]4[C@@]5(C)CC[C@@H]6O[C@H]([C@H](O)[C@@H](O)[C@H](O)CO)OC[C@@]6(C)[C@@H]5CC[C@]43C)[C@@H]2C1` the inhibition was 98.7% (Leishmania mexicana; parasite growth, resazurin; 50 µM, amastigote).
The inhibition of `O=c1ccc2cc3ccoc3cc2o1` is reported as 30.1% (tubulin polymerisation, inhibitor; 10 µM).
The MBC of `O=C1NC(=S)N/C1=C\c1c2ccccc2c(-c2ccc(N(c3ccccc3)c3ccccc3)cc2)c2ccccc12` is reported as over 1000 µg/mL (Staphylococcus epidermidis; microbial killing, broth dilution; ATCC12228).
`Cc1ccc(-c2nc3ccccc3s2)cc1NC(=O)c1cc([N+](=O)[O-])ccc1Cl` gave an EC50 of over 10000 nM (Leishmania mexicana; parasite growth; J774.A1; intracellular, amastigote).
For `O=C1NC(=S)N/C1=C\c1ccc(-c2ccc(N(c3ccccc3)c3ccccc3)cc2)c2ccccc12`, the MBC was over 1000 µg/mL (Staphylococcus epidermidis; microbial killing, broth dilution; ATCC12228).
`O=c1c(O[C@@H]2O[C@H](CO)[C@@H](O)[C@H](O)[C@H]2O)c(-c2ccc(O)cc2)oc2cc(O)cc(O)c12` has an inhibition of 21.2% (tubulin polymerisation, inhibitor; 10 µM).
The MBC of `O=C1NC(=S)S/C1=C\c1ccc(-c2ccc(N(c3ccccc3)c3ccccc3)cc2)cc1` is reported as 250 µg/mL (≈ 538 µM) (Staphylococcus epidermidis; microbial killing, broth dilution; ATCC12228).
`c1ccc2cc(Cn3cc[n+](Cc4ccc5ccccc5c4)c3)ccc2c1` gave a TGI of 1390 nM (HOP-92; cell growth or viability, SRB).
`C[C@H](O)[C@H](O)[C@@H](O)[C@@H](O)[C@@H]1OC[C@@]2(C)[C@@H]3CC[C@]4(C)[C@H](CC=C5[C@@H]6CC(C)(C)CC[C@]6(C(=O)O)CC[C@]54C)[C@@]3(C)CC[C@@H]2O1` gave an inhibition of 100% (Leishmania mexicana; parasite growth, resazurin; 50 µM, amastigote).
With `O=C(O)CN1C(=O)/C(=C/c2ccc(-c3ccc(N(c4ccccc4)c4ccccc4)cc3)c3ccccc23)NC1=S` the MBC was over 1000 µg/mL (Staphylococcus epidermidis; microbial killing, broth dilution; ATCC12228).
The inhibition of `CN(C[C@H](O)[C@@H](O)[C@H](O)[C@H](O)CO)C(=O)N[C@]12CCC(C)(C)C[C@H]1C1=CC[C@@H]3[C@@]4(C)CC[C@@H]5OC(C)(C)OC[C@@]5(C)[C@@H]4CC[C@@]3(C)[C@]1(C)CC2` is reported as 99% (Leishmania mexicana; parasite growth, resazurin; 50 µM, amastigote).
For `Cc1cc(Cl)c(Cl)cc1NC(=O)c1cc([N+](=O)[O-])c(F)cc1F`, the EC50 was 340 nM (Leishmania mexicana; parasite growth; J774.A1; intracellular, amastigote).
The inhibition of `O=c1c(O)c(-c2ccc(O)cc2)oc2cc(O)cc(O)c12` is reported as 15% (tubulin polymerisation, inhibitor; 10 µM).
For `CC1(C)CC[C@]2(NC(=O)N3CCC[C@H]3CO)CC[C@]3(C)C(=CC[C@@H]4[C@@]5(C)CC[C@@H]6OC(C)(C)OC[C@@]6(C)[C@@H]5CC[C@]43C)[C@@H]2C1`, the inhibition was 95.8% (Leishmania mexicana; parasite growth, resazurin; 50 µM, amastigote).
For `Cc1ccc(-c2nc3ccccc3s2)cc1NC(=O)c1cc([N+](=O)[O-])c(F)cc1F`, the EC50 was 640 nM (Leishmania mexicana; parasite growth; J774.A1; intracellular, amastigote).
For `O=C1NC(=S)N/C1=C\c1ccc(-c2ccc(N(c3ccccc3)c3ccccc3)cc2)cc1`, the MBC was over 1000 µg/mL (Staphylococcus epidermidis; microbial killing, broth dilution; ATCC12228).
With `C/C=C(/C)C(=O)O[C@@H]1[C@H](OC(C)=O)c2c(ccc3ccc(=O)oc23)OC1(C)C` the inhibition was 24.8% (tubulin polymerisation, inhibitor; 10 µM).
`CC1(C)CC[C@]2(C(=O)O)CC[C@]3(C)C(=CC[C@@H]4[C@@]5(C)CC[C@@H]6OCOC[C@@]6(C)[C@@H]5CC[C@]43C)[C@@H]2C1` has an inhibition of 97.5% (Leishmania mexicana; parasite growth, resazurin; 50 µM, amastigote).
`Nc1ncnc2c1ncn2[C@@H]1O[C@H](CO)[C@@H](O)[C@H]1O` gave an inhibition of 17.9% (tubulin polymerisation, inhibitor; 10 µM).
`O=C1NC(=S)S/C1=C\c1c2ccccc2c(-c2ccc(N(c3ccccc3)c3ccccc3)cc2)c2ccccc12` gave an MIC of over 1000 µg/mL (Staphylococcus epidermidis; microbial growth, broth dilution; ATCC12228).
With `CC1(C)CC[C@]2(C)CC[C@]3(C)[C@H]4CC=C5[C@@H](CC[C@H](O)C5(C)C)[C@]4(C)CC[C@@]3(C)[C@@H]2C1` the inhibition was 17% (tubulin polymerisation, inhibitor; 10 µM).
`CC1(C)CC[C@]2(C(=O)OCc3ccccc3[N+](=O)[O-])CC[C@]3(C)C(=CC[C@@H]4[C@@]5(C)CC[C@H](O)[C@@](C)(CO)[C@@H]5CC[C@]43C)[C@@H]2C1` has an inhibition of 100% (Leishmania mexicana; parasite growth, resazurin; 50 µM, amastigote).
`O=c1cc(-c2ccc(O)c(O)c2)oc2cc(O)cc(O)c12` gave an inhibition of 26.2% (tubulin polymerisation, inhibitor; 10 µM).
With `CO[C@H]1O[C@H]([C@@H]2OC[C@@]3(C)[C@@H]4CC[C@]5(C)[C@H](CC=C6[C@@H]7CC(C)(C)CC[C@]7(C(=O)O)CC[C@]65C)[C@@]4(C)CC[C@@H]3O2)[C@@H](O)[C@H](O)[C@H]1O` the inhibition was 96.6% (Leishmania mexicana; parasite growth, resazurin; 50 µM, amastigote).
